# UCH37 DUB inh – human UCH37 deubiquitinating enzyme inhibition; Q9Y5K5; purified proteasome/UCH37, Ub-AMC cleavage fluorescence; inhibition, % (concentration not given with the values); hit rate 0.33% among 330,000;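 active = mean inhibition over replicate wells above about 20%, limit read from the data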;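 note: 0% = compound-free wells with enzyme and 100% = wells lacking proteasome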
# Target sequence (Q9Y5K5 whole entry, looked up): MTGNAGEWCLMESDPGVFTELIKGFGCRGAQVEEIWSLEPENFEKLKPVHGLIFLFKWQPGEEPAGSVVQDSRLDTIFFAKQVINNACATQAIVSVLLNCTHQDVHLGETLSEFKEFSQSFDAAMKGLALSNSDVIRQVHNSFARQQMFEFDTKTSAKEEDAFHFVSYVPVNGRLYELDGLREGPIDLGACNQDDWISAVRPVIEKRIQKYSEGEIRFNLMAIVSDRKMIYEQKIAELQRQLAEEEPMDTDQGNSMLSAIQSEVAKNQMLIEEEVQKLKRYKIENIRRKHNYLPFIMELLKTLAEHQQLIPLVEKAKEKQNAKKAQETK
#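 Material: Human UCH37 enzyme supplied as purified proteasome complex | Schedule: 30 min compound-proteasome preincubation then 25 min substrate reaction, room temperature | Detection: AMC fluorescence from Ub-AMC cleavage, excitation 355 nm, emission 460 nm | Benchmarks: Wells without proteasome as full block, compound-free enzyme plus substrate as uninhibited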
# PREPL inhibitor – human PREPL enzyme inhibition; hit rate 0.68% among 320,000; AID 2751; recombinant PREPL, fluorescence polarization activity-based probe; Q4J6C6; inhibition, % at 5.96 µM;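 note: 0% = enzyme with DMSO and 100% = wells lacking enzyme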
# UBC13 inh – human UBC13 polyubiquitination inhibition. UBC13 polyubiquitin chain formation, TR-FRET. inhibition, % at 20 µM. hit rate 0.47% among 330,000. AID 485273. P61088; in the data active = inhibition above about 45%, passing the limit was not always enough
# Target sequence (P61088 whole entry, looked up): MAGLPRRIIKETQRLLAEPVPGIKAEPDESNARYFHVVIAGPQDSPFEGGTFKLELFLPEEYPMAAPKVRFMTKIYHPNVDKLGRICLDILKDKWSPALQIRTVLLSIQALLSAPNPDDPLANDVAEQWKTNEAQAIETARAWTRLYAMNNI
# Apaf-1 inh – blocks human Apaf-1 apoptosome activity; O14727; reconstituted apoptosome caspase-3 activity, DEVD-Rh110 fluorescence; inhibition, % at 20 µM; hit rate 0.71% among 330,000; AID 489030; active = inhibition of at least 40% at 20 µM;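 note: plate controls were DMSO wells for no effect and DEVD-CHO caspase inhibitor wells for full effect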
#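 System – cell-free apoptosome with Apaf-1, procaspase-3 and caspase-9 · Buffer or medium – pH 7.5 Hepes buffer with CHAPS, BSA, DTT · Also added – cytochrome c with DEVD-Rh110 · Times – 30 min compound preincubation, 50 min activation, room temperature · Technique – Rh110 fluorescence intensity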
# PREPL inh cf – human PREPL inhibition, confirmation | shares compounds with PREPL inhibitor | recombinant PREPL, fluorescence polarization activity probe | inhibition, % at 5.96 µM | hit rate 67% among 2,000;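 note: 0% = protein with DMSO and 100% = wells lacking protein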
# Starred values were filed as active, the others as inactive; i = inactive; ? = inconclusive; . = no result shown. An excerpt weighted towards active compounds, which were near 1.5% of everything screened. Cut-off read from the data, not from the text of the source, unless noted: active = inhibition above about 43%; inactive = the rest.
SMILES,UCH37 DUB inh,PREPL inhibitor,UBC13 inh,Apaf-1 inh,PREPL inh cf
CCc1ccc(CNc2ccc(N3CCN(C(C)=O)CC3)cc2)cc1,1,66*,-8,17,57*
Cc1cc(N)ccc1-n1c(C)ccc1C,3,59*,-4,10,11
Oc1ccc(C=NN(Cc2ccccc2)c2ccccc2)cc1,6,.,.,.,.
O=C(NN=CC1CC=CCC1)c1cc(Br)ccc1O (stereo not drawn),-25,.,.,.,.
Cc1ccc(NC(=O)CN(C)CC(=O)Nc2ccccc2Oc2ccccc2)cc1,1,-9,-10,18,.
Cc1cc(N)ccc1N1CCCC1,.,57*,-1,65*,45*
COc1ccccc1OCC(=O)NCC1CCCN(C(=O)c2ccccc2C(C)=O)C1 (stereo not drawn),2,1,-1,0,.
NNC(=O)c1oc2nc(-c3cccs3)cc(-c3ccco3)c2c1N,.,62*,-54,25,65*
CNc1oc(-c2ccccc2)nc1S(=O)(=O)c1ccc(C)cc1,0,2,-6,2,.
Cc1c(CCOC(=O)c2ccc([N+](=O)[O-])cc2)sc[n+]1CC(=O)c1ccccc1,2,63*,13,10,29
Cc1ccccc1NCC(=O)NN=Cc1ccc([N+](=O)[O-])s1,7,.,.,.,.
O=C(O)c1ccc(N/N=C/c2ccc(-c3cccc(Cl)c3)o2)cc1,.,57*,6,-9,55*
COc1ccccc1-c1nc(C#N)c(N2CCCCCC2)o1,-460,2,0,14,.
O=C(O)c1cc(O)c2c(c1)[C@H]([C@H]1c3cc(C(=O)O)cc(O)c3C(=O)c3c(O[C@@H]4O[C@H](CO)[C@@H](O)[C@H](O)[C@H]4O)cccc31)c1cccc(OC3O[C@H](CO)[C@@H](O)[C@H](O)[C@H]3O)c1C2=O (stereo partly drawn),8,105*,?,89*,92*
Cc1nc2ccccc2c(=O)n1NC(=O)c1ccc(C(C)(C)C)cc1,0,-7,39,6,.
Cc1ccc(C=c2sc3n(c2=O)CCCN=3)o1,8,.,.,.,.
Cc1nnc(NC(=O)c2c(-c3ccccc3)noc2C)s1,5,7,0,8,.
COc1ccc(C2=Nn3c(nnc3-c3ccccc3F)SC2)cc1OCC1CC1,1,56*,27,34,-9
C(=N\Nc1ncnc2ccccc12)/c1ccccc1,.,45*,-10,18,21
Cc1cc(/C=N/NC(N)=S)c(C)n1-c1ccc(Br)cc1,.,54*,-5,2,45*
COc1ccc(NC(=O)c2sc3ncn(CC(=O)N4CCN(c5ccccn5)CC4)c(=O)c3c2C)cc1OC,3,58*,-8,8,49*
O=C1CCCC(O)=C1N=Nc1ccc(C(=O)O)cc1,19,21,-11,-15,.
CON=C(N)c1ccc([N+](=O)[O-])cc1,7,.,.,.,.
Nc1nonc1-n1nnc(C(=O)NN=Cc2ccc(F)cc2)c1-c1cccs1,-2,.,.,.,.
Cc1ccc(C(=O)NN=Cc2cn(Cc3ccccc3)c3ccccc23)cn1,0,.,.,.,.
SMILES,UCH37 DUB inh,PREPL inhibitor,UBC13 inh,Apaf-1 inh,PREPL inh cf
Cc1nc2ccccc2cc1C(=O)NN=Cc1ccc([N+](=O)[O-])cc1,11,.,.,.,.
COc1ccc(C2CCCN2C(=S)Nc2cccc(Cl)c2C)cc1OC (stereo not drawn),5,50*,-2,-13,41
Cc1ccccc1-c1ccc(Nc2ccc(N3CCOCC3)cc2)nn1,4,59*,-7,5,53*
CC(=O)Oc1ccc(C=NNC(=S)Nc2ccccc2)cc1,3,.,.,.,.
O=c1c2ccccc2c(C=NCCCN2CCOCC2)c(O)n1Cc1ccc2c(c1)OCO2,4,44*,21,15,27
C=CCn1c(N2CCN(c3ccc(OC)cc3)CC2)nc2c1c(=O)[nH]c(=O)n2C,4,49*,12,-5,38
Cc1ccc(C)c(NC(=O)CN(C)C(=O)c2cccc(S(=O)(=O)N3CCCC3)c2)c1,2,.,0,-2,.
c1ccc(N2CCN(c3cnc4ccccc4n3)CC2)cc1,-97,37,7,10,.
O=C(Nc1ccccc1)C1=C[C@@H](c2coc3ccccc3c2=O)C[C@@H](OCc2ccc(CO)cc2)O1,1,49*,-5,16,48*
Fc1ccc(N2CCN(c3cnc4ccccc4n3)CC2)cc1,-5,45*,5,12,39
CCn1c(C=NNC(=O)c2ccc(OC)cc2)nc2ccccc21,-33,.,.,.,.
S=C(NN=Cc1ccc(Br)cc1)N1CCCCC1,1,.,.,.,.
O=C(Cn1cnc2ccccc21)NN=Cc1cccc([N+](=O)[O-])c1,3,.,.,.,.
Cc1cc[n+](CC(=O)c2cccc([N+](=O)[O-])c2)c2ccccc12,3,45*,6,14,14
CCCC1C(=NO)CC(c2ccccc2)NC1c1ccccc1 (stereo not drawn),2,.,.,.,.
Cc1ccc(C)n1-c1ccc(C(=O)NN)s1,5,56*,-4,3,17
COc1cc(C=NNC(=O)CNC(=O)c2ccncc2)ccc1O,1,.,.,.,.
COCCCNC(=O)/C(C#N)=C/c1c(N2CCN(c3ccccc3)CC2)nc2c(C)cccn2c1=O,-34,44*,-3,26,32
CCCOc1ccc(Br)cc1C=NNC(=O)c1cc(OC)c(OC)c(OC)c1,5,.,.,.,.
Cc1ccc2nc(-c3sc4nc(C)cc(C)c4c3N)[nH]c2c1,-95,73*,1,21,37
C=CCNC(=O)/C(C#N)=C/c1c(N2CCN(c3ccc(OC)cc3)CC2)nc2c(C)cccn2c1=O,3,57*,5,21,50*
C=CC[n+]1c(-c2ccc(Cl)cc2Cl)csc1Nc1ccc(NC(C)=O)cc1,4,59*,1,20,63*
COC(=O)c1c(Cl)c2n3ccccc3c(C)c(-c3ccccc3)c-2c1C(=O)OC,4,49*,-27,16,27
COc1ccc2sc(-c3ccc(N(C)C)cc3)c(C#Cc3cncn3C)c2c1,-376,46*,35,31,40
COc1ccc(/C=N/Nc2cc(C)nc3c(C)cccc23)cc1,.,48*,21,35,47*
Cc1cc2cc(CNC(=O)c3ccc(Br)o3)ccc2n1C,6,65*,-8,12,66*
COc1ccc(C2c3ccc4ccccc4c3Oc3ncn(CCN4CCOCC4)c(=N)c32)cc1OC (stereo not drawn),11,46*,-2,18,36
CCC(=O)N1CCN(c2ccc(NC(=O)COc3ccc(CC)cc3)cc2)CC1,6,45*,-3,13,48*
Oc1ccc(/C=N/Nc2ccnc3cc(Cl)ccc23)cc1O,.,54*,-8,5,36

# Assay outcomes (PubChem BioAssay)
